Source: ChEMBL document CHEMBL3608246, “Novel benzidine and diaminofluorene prolinamide derivatives as potent hepatitis C virus NS5A inhibitors” (Eur J Med Chem, 2015)
pEC50: −log10 of the molar value.

Experiments:
[1] = tested on: Hepatitis C virus; test: Antiviral activity against HCV genotype 1b NK/R2AN infected in human Huh7.5.1 cells assessed as reduction in virus replication by luciferase reporter gene assay; type: functional, organism-based, Hepacivirus hominis, subtype 1b NK/R2AN, Huh-7
[2] = tested on: Hepatitis C virus; test: Antiviral activity against HCV genotype 2a JFH5a infected in human Huh7.5.1 cells transfected with JFH5a-Rluc-ad34 assessed as reduction in virus proliferation by luciferase reporter gene assay; type: functional, cell-based, Hepacivirus hominis, Huh-7
[3] = Cytotoxicity against human Huh7.5.1 cells; type: cell-based, Huh-7
[4] = molecular target: T1, Cytochrome P450 1A2 (Homo sapiens, UniProt P05177); test: Inhibition of human CYP1A2 by luminometry; type: ADME
T1 sequence (P05177 whole entry): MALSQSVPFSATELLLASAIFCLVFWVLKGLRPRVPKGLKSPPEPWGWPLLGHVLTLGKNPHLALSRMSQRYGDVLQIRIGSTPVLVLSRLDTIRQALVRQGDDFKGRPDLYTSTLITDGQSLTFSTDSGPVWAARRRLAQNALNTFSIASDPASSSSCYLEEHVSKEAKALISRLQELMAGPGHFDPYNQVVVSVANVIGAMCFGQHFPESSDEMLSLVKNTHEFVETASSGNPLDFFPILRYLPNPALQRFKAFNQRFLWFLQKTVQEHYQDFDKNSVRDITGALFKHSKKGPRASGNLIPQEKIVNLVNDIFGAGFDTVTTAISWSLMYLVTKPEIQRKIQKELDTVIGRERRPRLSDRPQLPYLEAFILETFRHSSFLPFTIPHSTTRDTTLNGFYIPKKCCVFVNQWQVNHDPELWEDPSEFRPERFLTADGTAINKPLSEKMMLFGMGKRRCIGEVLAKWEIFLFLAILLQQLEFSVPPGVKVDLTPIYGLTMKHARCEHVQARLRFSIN
Summary of the method: (§1)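 Human CYP1A2, 2C9, 2C19, 2D6 and 3A4 inhibition by P450-Glo luminescent assay per kit protocol; compounds at 100, 50, 10, 5, 1, 0.1 and 0.01 µM; luminometer read-out.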

[5] = molecular target: Cytochrome P450 2C19 (Homo sapiens, UniProt P33261); test: Inhibition of human CYP2C19 by luminometry; type: ADME; summary of the method: as §1
[6] = molecular target: Cytochrome P450 2C9 (Homo sapiens, UniProt P11712); test: Inhibition of human CYP2C9 by luminometry; type: ADME; summary of the method: as §1
[7] = Stability in rat plasma assessed as compound remaining t 100 uM after 0.5 hrs by LC-MS/MS method; type: ADME, cell-free; conditions: read-out: Stability
Summary of the method: (§2)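 Rat plasma pre-warmed 5 min at 37 °C, mixed with test compound from 100 µM stock (3 into 297 parts), incubated at 37 °C; sampled at 0, 15, 30, 60, 120 min, acetonitrile-precipitated, centrifuged 10 min, supernatant analysed by LC-MS/MS.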

[8] = molecular target: hERG (KCNH2) (Homo sapiens, UniProt Q12809); test: Inhibition of human ERG at 10 uM by fluorescence polarization assay based ligand binding assay
[9] = Stability in rat plasma assessed as compound remaining at 100 uM after 2 hrs by LC-MS/MS method; type: ADME, cell-free; conditions: read-out: Stability; summary of the method: as §2
[10] = Oral bioavailability in Sprague-Dawley rat at 10 mg/kg by LC/MS/MS method; type: ADME, organism-based; conditions: in vivo
Summary of the method: (§3)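 Sprague-Dawley rats, 2 male and 1 female per compound per route, parallel design. Vehicle 5% DMSO, 10% solutol, 85% HPBCD; IV 5 mg/kg bolus via tail vein, oral 10 mg/kg. Blood into K2-EDTA tubes at several time points, centrifuged, plasma analysed by LC/MS/MS; non-compartmental analysis.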

[11] = Stability in rat plasma assessed as compound remaining at 100 uM after 1 hr by LC-MS/MS method; type: ADME, cell-free; conditions: read-out: Stability; summary of the method: as §2
[12] = Half life in Sprague-Dawley rat at 10 mg/kg, po by LC/MS/MS method; type: ADME, organism-based; conditions: in vivo; summary of the method: as §3
[13] = molecular target: Cytochrome P450 2D6 (Homo sapiens, UniProt P10635); test: Inhibition of human CYP2D6 by luminometry; type: ADME; summary of the method: as §1
[14] = Half life in Sprague-Dawley rat at 5 mg/kg, iv by LC/MS/MS method; type: ADME, organism-based; conditions: in vivo; summary of the method: as §3
[15] = Stability in human liver microsomes assessed as compound remaining at 1 uM after 0.5 hrs by LC-MS/MS method; type: ADME; conditions: read-out: Stability
Summary of the method: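 Pooled human liver microsomal fraction with β-NADPH, compound at 1 µM, incubated over 30 min; remaining compound in supernatant quantified by LC-MS/MS.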

[16] = molecular target: Cytochrome P450 3A4 (Homo sapiens, UniProt P08684); test: Inhibition of human CYP3A4 by luminometry; type: ADME; summary of the method: as §1
[17] = Hepatitis C virus, subtype 1b NK/R2AN, Huh-7
[18] = Hepatitis C virus, genotype 2a JFH5a, Huh-7

Sequence of Cytochrome P450 2D6 (P10635 whole entry): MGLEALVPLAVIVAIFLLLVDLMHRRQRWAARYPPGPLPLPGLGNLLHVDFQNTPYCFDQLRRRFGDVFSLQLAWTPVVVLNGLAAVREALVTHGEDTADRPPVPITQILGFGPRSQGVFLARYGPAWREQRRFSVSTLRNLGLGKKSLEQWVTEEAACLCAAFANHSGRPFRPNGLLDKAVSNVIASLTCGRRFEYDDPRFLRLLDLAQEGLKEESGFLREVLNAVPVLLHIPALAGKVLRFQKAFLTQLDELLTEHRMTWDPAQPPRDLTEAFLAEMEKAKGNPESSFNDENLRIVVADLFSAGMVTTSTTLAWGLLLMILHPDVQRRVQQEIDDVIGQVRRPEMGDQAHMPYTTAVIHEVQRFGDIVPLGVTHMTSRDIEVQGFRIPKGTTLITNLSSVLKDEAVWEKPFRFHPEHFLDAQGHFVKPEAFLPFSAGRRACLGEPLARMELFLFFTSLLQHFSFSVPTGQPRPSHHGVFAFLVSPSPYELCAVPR
Sequence of Cytochrome P450 3A4 (P08684 whole entry): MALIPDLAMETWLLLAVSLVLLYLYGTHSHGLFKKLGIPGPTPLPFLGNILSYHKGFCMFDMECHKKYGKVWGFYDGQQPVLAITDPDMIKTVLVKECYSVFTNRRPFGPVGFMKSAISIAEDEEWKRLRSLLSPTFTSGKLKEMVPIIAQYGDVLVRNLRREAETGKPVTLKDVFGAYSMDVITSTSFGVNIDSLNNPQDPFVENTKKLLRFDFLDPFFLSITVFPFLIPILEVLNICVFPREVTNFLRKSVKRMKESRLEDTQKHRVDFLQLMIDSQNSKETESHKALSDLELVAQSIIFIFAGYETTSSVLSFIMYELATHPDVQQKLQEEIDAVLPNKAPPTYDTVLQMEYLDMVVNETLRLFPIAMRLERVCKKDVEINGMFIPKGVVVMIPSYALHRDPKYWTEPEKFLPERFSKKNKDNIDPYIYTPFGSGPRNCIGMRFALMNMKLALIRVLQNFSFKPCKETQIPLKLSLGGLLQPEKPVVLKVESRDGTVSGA
Sequence of Cytochrome P450 2C9 (P11712 whole entry): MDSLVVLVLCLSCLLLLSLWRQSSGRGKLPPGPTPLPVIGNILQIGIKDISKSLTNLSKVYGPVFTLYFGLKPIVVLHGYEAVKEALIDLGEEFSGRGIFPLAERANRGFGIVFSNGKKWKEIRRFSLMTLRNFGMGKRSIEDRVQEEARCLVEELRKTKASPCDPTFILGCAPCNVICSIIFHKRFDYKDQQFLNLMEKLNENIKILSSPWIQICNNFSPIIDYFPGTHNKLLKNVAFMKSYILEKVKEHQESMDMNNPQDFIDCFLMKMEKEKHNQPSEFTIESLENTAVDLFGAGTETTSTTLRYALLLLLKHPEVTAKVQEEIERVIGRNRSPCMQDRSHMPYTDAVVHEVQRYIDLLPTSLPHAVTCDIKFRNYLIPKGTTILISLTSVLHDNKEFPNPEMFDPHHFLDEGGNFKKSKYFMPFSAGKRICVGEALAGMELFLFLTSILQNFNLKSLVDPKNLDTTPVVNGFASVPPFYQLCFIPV
Sequence of hERG (KCNH2) (Q12809 whole entry): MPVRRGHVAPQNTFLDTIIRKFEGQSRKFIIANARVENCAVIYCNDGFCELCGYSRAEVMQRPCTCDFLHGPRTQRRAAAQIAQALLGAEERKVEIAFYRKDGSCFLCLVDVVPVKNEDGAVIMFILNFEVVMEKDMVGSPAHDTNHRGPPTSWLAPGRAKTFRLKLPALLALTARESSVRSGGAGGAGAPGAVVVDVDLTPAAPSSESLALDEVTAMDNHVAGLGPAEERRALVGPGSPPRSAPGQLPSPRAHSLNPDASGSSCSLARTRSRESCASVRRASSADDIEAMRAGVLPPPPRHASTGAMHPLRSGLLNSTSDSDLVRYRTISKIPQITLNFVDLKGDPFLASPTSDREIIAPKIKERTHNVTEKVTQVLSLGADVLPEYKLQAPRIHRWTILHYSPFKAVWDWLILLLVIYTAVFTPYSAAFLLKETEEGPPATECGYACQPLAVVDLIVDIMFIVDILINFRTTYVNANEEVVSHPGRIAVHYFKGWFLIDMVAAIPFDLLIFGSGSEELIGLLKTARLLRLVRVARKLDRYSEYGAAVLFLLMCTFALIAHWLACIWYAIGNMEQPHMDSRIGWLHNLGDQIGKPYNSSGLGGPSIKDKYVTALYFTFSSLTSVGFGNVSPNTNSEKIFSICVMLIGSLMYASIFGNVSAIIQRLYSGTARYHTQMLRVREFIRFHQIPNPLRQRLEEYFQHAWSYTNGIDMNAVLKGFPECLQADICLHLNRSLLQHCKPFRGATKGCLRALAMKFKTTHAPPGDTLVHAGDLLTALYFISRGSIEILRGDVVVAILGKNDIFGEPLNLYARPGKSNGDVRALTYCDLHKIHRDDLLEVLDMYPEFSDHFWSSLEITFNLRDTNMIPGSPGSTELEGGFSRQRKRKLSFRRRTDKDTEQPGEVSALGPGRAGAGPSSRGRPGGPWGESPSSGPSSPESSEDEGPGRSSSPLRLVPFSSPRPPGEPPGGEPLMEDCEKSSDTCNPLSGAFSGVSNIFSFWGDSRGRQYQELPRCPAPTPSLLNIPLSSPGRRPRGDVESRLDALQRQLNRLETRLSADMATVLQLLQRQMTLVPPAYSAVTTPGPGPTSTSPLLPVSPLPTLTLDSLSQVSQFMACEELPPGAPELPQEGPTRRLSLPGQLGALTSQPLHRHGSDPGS
Sequence of Cytochrome P450 2C19 (P33261 whole entry): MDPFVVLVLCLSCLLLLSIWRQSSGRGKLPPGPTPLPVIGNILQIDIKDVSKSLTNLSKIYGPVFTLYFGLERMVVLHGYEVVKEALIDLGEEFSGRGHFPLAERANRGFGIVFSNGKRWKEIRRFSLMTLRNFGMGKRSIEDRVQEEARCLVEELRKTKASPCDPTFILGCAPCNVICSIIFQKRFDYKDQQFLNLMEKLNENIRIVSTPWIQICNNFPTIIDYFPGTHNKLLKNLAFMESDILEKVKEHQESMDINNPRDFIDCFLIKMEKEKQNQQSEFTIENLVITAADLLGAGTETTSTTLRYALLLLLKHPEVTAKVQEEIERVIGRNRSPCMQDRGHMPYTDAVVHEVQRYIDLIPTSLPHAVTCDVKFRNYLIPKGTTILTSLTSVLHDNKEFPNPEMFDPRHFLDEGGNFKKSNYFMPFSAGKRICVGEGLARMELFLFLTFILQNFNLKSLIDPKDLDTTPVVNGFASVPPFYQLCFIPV

COC(=O)N[C@@H](C(=O)N1CCC[C@H]1C(=O)Nc1ccc(-c2ccc(NC(=O)[C@@H]3CCCN3C(=O)[C@H](NC(=O)OC)c3ccccc3)c(C)c2)cc1C)c1ccccc1
pEC50 [1, 17]: 8.13
pEC50 [2, 18]: 6.71
CC50 [3]: > 25000 nM

COC(=O)N[C@@H](C(=O)N1CCC[C@H]1C(=O)Nc1ccc(-c2ccc(NC(=O)[C@@H]3CCCN3C(=O)[C@H](NC(=O)OC)c3ccccc3)cc2C(F)(F)F)c(C(F)(F)F)c1)c1ccccc1 (stereo in doubt; form 3)
pEC50 ([1]; huh-7): 8.62
pEC50 ([2]; huh-7): 7.61

COC(=O)N[C@@H](C(=O)N1CCC[C@H]1C(=O)Nc1ccc(-c2ccc(NC(=O)[C@@H]3CCCN3C(=O)[C@H](NC(=O)OC)c3ccccc3)cc2Cl)c(Cl)c1)c1ccccc1
pEC50 [4]: 4.62
pEC50 [1, 17]: 11.15
pEC50 [5]: 5.98
pEC50 [2, 18]: 11.00
pEC50 [6]: 6.94
remaining at 0.5 h, 100 µM [7]: 72%
CC50 [3]: > 25000 nM
inhibition at 10 µM [8]: 5.8%
remaining at 2 h, 100 µM [9]: 70%
bioavailability [10]: 4.99%
remaining at 1 h, 100 µM [11]: 75%
half-life [12]: 6.37 h
pEC50 [13]: 4.39
half-life [14]: 1.55 h
remaining at 0.5 h, 1 µM [15]: 96%
pEC50 [16]: 5.40

COC(=O)N[C@@H](C(=O)N1CCC[C@H]1C(=O)Nc1ccc(-c2ccc(NC(=O)[C@@H]3CCCN3C(=O)[C@H](NC(=O)OC)c3ccccc3)cc2C(F)(F)F)c(C(F)(F)F)c1)c1ccccc1 (stereo in doubt; form 1)
pEC50 [4]: 4.10
pEC50 ([1]; huh-7): 11.60
pEC50 [5]: 5.33
pEC50 ([2]; huh-7): 10.60
pEC50 [6]: 6.18
remaining at 0.5 h, 100 µM [7]: 93%
inhibition at 10 µM [8]: 7.98%
remaining at 2 h, 100 µM [9]: 99%
bioavailability [10]: 11.7%
remaining at 1 h, 100 µM [11]: 99%
half-life [12]: 3.8 h
pEC50 [13]: < 4.00
half-life [14]: 2.9 h
remaining at 0.5 h, 1 µM [15]: 79%
pEC50 [16]: 5.33

COC(=O)N[C@@H](C(=O)N1CCC[C@H]1C(=O)Nc1ccc(-c2ccc(NC(=O)[C@@H]3CCCN3C(=O)[C@H](NC(=O)OC)c3ccccc3)cc2C(F)(F)F)c(C(F)(F)F)c1)c1ccccc1 (stereo in doubt; form 2)
pEC50 ([1]; huh-7): 7.55
pEC50 ([2]; huh-7): 6.48
CC50 [3]: > 25000 nM

COC(=O)N[C@@H](C(=O)N1CCCC[C@H]1C(=O)Nc1ccc(-c2ccc(NC(=O)[C@@H]3CCCCN3C(=O)[C@H](NC(=O)OC)c3ccccc3)cc2)cc1)c1ccccc1
pEC50 [1, 17]: 8.68
pEC50 [2, 18]: 6.74
CC50 [3]: > 25000 nM

COC(=O)N[C@@H](C(=O)N1CSC[C@H]1C(=O)Nc1ccc(-c2ccc(NC(=O)[C@@H]3CSCN3C(=O)[C@H](NC(=O)OC)c3ccccc3)cc2)cc1)c1ccccc1
pEC50 [1, 17]: 10.57
pEC50 [2, 18]: 7.81
CC50 [3]: > 25000 nM

COC(=O)N[C@@H](C(=O)N1CCC[C@H]1C(=O)Nc1ccc2c(c1)C(=O)c1cc(NC(=O)[C@@H]3CCCN3C(=O)[C@H](NC(=O)OC)c3ccccc3)ccc1-2)c1ccccc1
pEC50 [1, 17]: 11.40
pEC50 [2, 18]: 8.37
CC50 [3]: > 25000 nM

COC(=O)N[C@@H](C(=O)N1CCC[C@H]1C(=O)Nc1ccc(-c2ccc(NC(=O)[C@@H]3CCCN3C(=O)[C@H](NC(=O)OC)c3ccccc3)cc2Br)c(Br)c1)c1ccccc1
pEC50 [1, 17]: 11.15
pEC50 [2, 18]: 11.00
CC50 [3]: > 25000 nM

COC(=O)N[C@@H](C(=O)N1CCC[C@@H]1C(=O)Nc1ccc(-c2ccc(NC(=O)[C@H]3CCCN3C(=O)[C@H](NC(=O)OC)c3ccccc3)cc2)cc1)c1ccccc1
pEC50 [1, 17]: 7.08
pEC50 [2, 18]: 5.75
CC50 [3]: > 25000 nM

COC(=O)N[C@@H](C(=O)N1CCCC[C@@H]1C(=O)Nc1ccc(-c2ccc(NC(=O)[C@H]3CCCCN3C(=O)[C@H](NC(=O)OC)c3ccccc3)cc2)cc1)c1ccccc1
pEC50 [1, 17]: 6.43
pEC50 [2, 18]: 6.38
CC50 [3]: > 25000 nM

COC(=O)N[C@@H](C(=O)N1CCC[C@@]1(C)C(=O)Nc1ccc(-c2ccc(NC(=O)[C@]3(C)CCCN3C(=O)[C@H](NC(=O)OC)c3ccccc3)cc2)cc1)c1ccccc1
pEC50 [1, 17]: 8.66
pEC50 [2, 18]: 8.48
CC50 [3]: > 25000 nM

COC(=O)N[C@@H](C(=O)N1CCC[C@H]1C(=O)Nc1ccc(-c2ccc(NC(=O)[C@@H]3CCCN3C(=O)[C@H](NC(=O)OC)c3ccccc3)cc2C)c(C)c1)c1ccccc1
pEC50 [1, 17]: 10.46
pEC50 [2, 18]: 9.49
CC50 [3]: > 25000 nM

COC(=O)N[C@@H](C(=O)N1CCC[C@H]1C(=O)Nc1ccc2c(c1)C(C)(C)c1cc(NC(=O)[C@@H]3CCCN3C(=O)[C@H](NC(=O)OC)c3ccccc3)ccc1-2)c1ccccc1
pEC50 [4]: < 4.00
pEC50 [1, 17]: 11.40
pEC50 [5]: 5.53
pEC50 [2, 18]: 10.70
pEC50 [6]: 6.57
CC50 [3]: > 25000 nM
inhibition at 10 µM [8]: 25.7%
bioavailability [10]: 13.8%
half-life [12]: 4.45 h
pEC50 [13]: < 4.00
half-life [14]: 1.62 h
remaining at 0.5 h, 1 µM [15]: 95%
pEC50 [16]: 5.99

COC(=O)N[C@@H](C(=O)N1CCC[C@H]1C(=O)Nc1ccc2c(c1)Cc1cc(NC(=O)[C@@H]3CCCN3C(=O)[C@H](NC(=O)OC)c3ccccc3)ccc1-2)c1ccccc1
pEC50 [1, 17]: 11.05
pEC50 [2, 18]: 8.25
CC50 [3]: > 25000 nM

COC(=O)N[C@@H](C(=O)N1CC(=O)C[C@H]1C(=O)Nc1ccc(-c2ccc(NC(=O)[C@@H]3CC(=O)CN3C(=O)[C@H](NC(=O)OC)c3ccccc3)cc2)cc1)c1ccccc1
pEC50 [1, 17]: 10.36
pEC50 [2, 18]: 9.59
CC50 [3]: > 25000 nM

COC(=O)N[C@@H](C(=O)N1CCC[C@H]1C(=O)Nc1ccc(-c2ccc(NC(=O)[C@@H]3CCCN3C(=O)[C@H](NC(=O)OC)c3ccccc3)cc2)cc1)c1ccccc1
CC50 [3]: > 25000 nM

COC(=O)N[C@@H](C(=O)N1CCC[C@H]1C(=O)Nc1ccc(-c2ccc(NC(=O)[C@@H]3CCCN3C(=O)[C@H](NC(=O)OC)c3ccccc3)cc2F)c(F)c1)c1ccccc1
pEC50 [4]: < 4.00
pEC50 [1, 17]: 11.30
pEC50 [5]: 6.14
pEC50 [2, 18]: 9.80
pEC50 [6]: 7.06
remaining at 0.5 h, 100 µM [7]: 65%
CC50 [3]: > 25000 nM
inhibition at 10 µM [8]: < 1%
remaining at 2 h, 100 µM [9]: 63%
bioavailability [10]: 3.12%
remaining at 1 h, 100 µM [11]: 61%
half-life [12]: 2.34 h
pEC50 [13]: 5.31
half-life [14]: 0.88 h
remaining at 0.5 h, 1 µM [15]: 97%
pEC50 [16]: 5.61
